Assay results from ChEMBL document CHEMBL3868583, “6-Aryl substituted 4-(4-cyanomethyl) phenylamino quinazolines as a new class of isoform-selective PI3K-alpha inhibitors” (Eur J Med Chem, 2016).

Columns and labels:
Mus musculus [1] = assay: Toxicity in Swiss mouse implanted with Swiss mouse EAC cells assessed as body weight at 20 mg/kg, ip administered for 1 to 9 days measured on day 1 (reference value: 22.8 g); format: organism-based, Ehrlich; settings: in vivo
Outline: (§1)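 1×10^7 EAC cells injected intraperitoneally into Swiss mice on day 0. Mice randomized next day: treated groups n=7, saline control n=10 (0.2 ml i.p.). Dosing i.p. days 1–9. Sacrifice on day 12; ascitic fluid collected from the peritoneal cavity. % tumor growth inhibition from total tumor cell count versus control. Body weight and mortality tracked.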

Mus musculus [2] = assay: Toxicity in Swiss mouse implanted with Swiss mouse EAC cells assessed as mortality at 20 mg/kg, ip administered for 1 to 9 days measured on day 12; format: organism-based, Ehrlich; settings: in vivo; outline: as §1
Mus musculus [3] = assay: Toxicity in Swiss mouse implanted with Swiss mouse EAT cells assessed as body weight at 22 mg/kg, ip administered for 1 to 9 days measured on day 9 (reference value: 22.8 g); format: organism-based; settings: in vivo
Outline: (§2)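 EAC cells harvested from 8–10-day ascitic Swiss mice; 1×10^7 cells injected intramuscularly into right thigh of Swiss male mice on day 0. Randomized next day: treated n=7, saline control n=10 (0.2 ml i.p.). Dosing i.p. days 1–9. […] Body weight and mortality tracked.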

[4] = Anticancer activity against Swiss mouse EAC cells implanted in Swiss mouse assessed as tumor growth inhibition at 20 mg/kg, ip administered for 1 to 9 days measured on day 12 relative to control; format: functional; settings: Ehrlich, read-out: TGI; outline: as §1
Mus musculus [5] = assay: Toxicity in Swiss mouse implanted with Swiss mouse EAT cells assessed as body weight at 22 mg/kg, ip administered for 1 to 9 days measured on day 13 (reference value: 24.1 g); format: organism-based; settings: in vivo; outline: as §2
Mus musculus [6] = assay: Toxicity in Swiss mouse implanted with Swiss mouse EAC cells assessed as body weight at 20 mg/kg, ip administered for 1 to 9 days measured on day 12 (reference value: 28.4 g); format: organism-based, Ehrlich; settings: in vivo; outline: as §1
Mus musculus [7] = assay: Toxicity in Swiss mouse implanted with Swiss mouse EAC cells assessed as body weight at 20 mg/kg, ip administered for 1 to 9 days measured on day 5 (reference value: 26.2 g); format: organism-based, Ehrlich; settings: in vivo; outline: as §1
Mus musculus [8] = assay: Toxicity in Swiss mouse implanted with Swiss mouse EAT cells assessed as body weight at 22 mg/kg, ip administered for 1 to 9 days measured on day 5 (reference value: 22.6 g); format: organism-based; settings: in vivo; outline: as §2
[9] = Anticancer activity against Swiss mouse EAT cells implanted in Swiss mouse assessed as tumor growth inhibition at 22 mg/kg, ip administered for 1 to 9 days measured on day 13 relative to control; format: functional; settings: read-out: TGI
Mus musculus [10] = assay: Toxicity in Swiss mouse implanted with Swiss mouse EAC cells assessed as body weight at 20 mg/kg, ip administered for 1 to 9 days measured on day 9 (reference value: 27.7 g); format: organism-based, Ehrlich; settings: in vivo; outline: as §1
Mus musculus [11] = assay: Toxicity in Swiss mouse implanted with Swiss mouse EAT cells assessed as mortality at 22 mg/kg, ip administered for 1 to 9 days measured on day 9 and 13; format: organism-based; settings: in vivo; outline: as §2
Mus musculus [12] = assay: Toxicity in Swiss mouse implanted with Swiss mouse EAT cells assessed as body weight at 22 mg/kg, ip administered for 1 to 9 days measured on day 1 (reference value: 21.6 g); format: organism-based; settings: in vivo; outline: as §2

In the case of `O=c1[nH]cc(F)c(=O)[nH]1` [FLUOROURACIL], the Activity (Mus musculus [1]) is reported as 21.42 g, the Activity (Mus musculus [2]) is reported as “Non-Toxic” and the Activity (Mus musculus [3]) is reported as 21 g. It also gave an inhibition in vivo at 20 mg/kg [4] of 96.9%, an Activity (Mus musculus [5]) of 22.14 g and an Activity (Mus musculus [6]) of 20.42 g. The Activity (Mus musculus [7]) was 22 g, the Activity (Mus musculus [8]) was 20.85 g and the inhibition in vivo at 22 mg/kg [9] was 50%. For the same molecule, the Activity (Mus musculus [10]) was 21.28 g, the Activity (Mus musculus [11]) was “Non-Toxic” and the Activity (Mus musculus [12]) was 20.14 g.
